Screening data as filed in PubChem BioAssay.
MrgX1 allo act = human MrgX1 positive allosteric modulation, primary screen | AID 588675 | MrgX1-HEK293, Fluo-4 calcium flux, FDSS; hits give high values | B-score at 10 µM | hit rate 0.63% among 310,000 | Q96LB2;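 active = plate-corrected calcium response at least 3 library SD above typical, normal starting fluorescence, not activating the receptor alone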;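 also: compound read alongside a low EC10 to EC30 dose of BAM8-22 agonist; peak minus trough fluorescence over baseline measured at the second addition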
Target sequence (Q96LB2 whole entry, looked up): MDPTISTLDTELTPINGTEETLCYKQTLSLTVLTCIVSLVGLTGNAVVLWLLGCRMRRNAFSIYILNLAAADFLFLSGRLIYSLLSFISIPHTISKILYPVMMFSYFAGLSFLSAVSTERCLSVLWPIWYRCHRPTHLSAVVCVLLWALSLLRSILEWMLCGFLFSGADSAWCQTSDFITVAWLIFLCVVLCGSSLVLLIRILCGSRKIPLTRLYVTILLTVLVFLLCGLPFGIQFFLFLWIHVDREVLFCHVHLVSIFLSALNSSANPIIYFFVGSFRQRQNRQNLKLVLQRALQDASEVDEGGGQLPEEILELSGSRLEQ
MrgX1 antagonist = human MrgX1 receptor antagonism, primary screen. hit rate 1.3% among 310,000. AID 588676. MRGX1-HEK293 calcium flux, Fluo-4, BAM8-22 antagonism; hits give low values. Q96LB2. B-score at 10 µM;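 active = calcium-response B-score plate-corrected more than 3 library SD below zero, starting fluorescence within 5 deviations, no agonist response on first addition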;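 also: peak minus trough fluorescence over baseline after final BAM8-22 challenge near maximal dose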
MrgX1 agonist = human MrgX1 receptor agonism, primary screen | MrgX1-HEK293 cells, Fluo-4 calcium fluorescence, agonist mode; hits give high values | B-score at 10 µM | hit rate 0.44% among 310,000 | AID 588627;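 active = calcium response B-score plate-corrected fluorescence ratio at least 3 library SD, with starting fluorescence B-score inside 5 SD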
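Test system: HEK293 cells stably expressing human MrgX1 receptor; Input: fifteen thousand cells per well; Dosing: compound delivered in addition one of three; Schedule: overnight seeding, then 1 h dark dye loading; Technique: Fluo-4 NW calcium fluorescence; Measure: B-scored fluorescence response ratio; Controls: positive and negative controls per plate.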
RGS4 act = potentiators or activators of RGS4 | hit rate 0.92% among 310,000 | HEK293 M3R/inducible RGS4, carbachol calcium flux Fluo4; hits give low values | B-score at 10 µM;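 active = B-score of the integrated calcium signal more than 4 SD below the library mean, with starting fluorescence not abnormally high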;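 also: negative B-score means reduced calcium response which marks RGS4 activation or potentiation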
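Assay system: Inducible-RGS4 HEK293 cells carrying M3 receptor | Schedule: Compound preincubation 20 min at room temperature before agonist | Signal: Kinetic calcium fluorescence imaging with Fluo4-AM dye, 2 µM | Read-out basis: B score from integrated fluorescence ratio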
RGS4 inh = human RGS4 inhibition. P49798. HEK293 M3R/RGS4 inducible, Fluo-4 calcium flux; hits give high values; triggered by carbachol at its EC20. B-score at 10 µM. hit rate 0.45% among 310,000. AID 463165;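 active = B-score, a plate-corrected calcium signal, over three deviations above library mean, with baseline fluorescence within five deviations of library mean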;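 also: RGS4 expression induced by doxycycline in cells with stable M3 receptor; B-score is computed from the integrated fluorescence ratio over baseline after carbachol; higher B-score means a larger calcium signal and so more RGS4 inhibition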
Target sequence (P49798 whole entry, looked up): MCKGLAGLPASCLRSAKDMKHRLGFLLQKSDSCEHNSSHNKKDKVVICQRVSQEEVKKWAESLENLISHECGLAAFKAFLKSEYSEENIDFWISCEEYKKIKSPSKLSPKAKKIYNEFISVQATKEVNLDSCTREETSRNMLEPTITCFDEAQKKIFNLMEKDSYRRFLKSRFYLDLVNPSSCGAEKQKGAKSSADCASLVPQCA
RGS4 inh valid = validation of RGS4 inhibitors; shares compounds with RGS4 inh; HEK293 M3R/RGS4, carbachol calcium Fluo-4 fluorescence; carbachol added at its EC20; 0 = buffer wells, 100 = carbachol control; calcium response, % at 10 µM; hit rate 65% among 1,700; AID 492999;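 active = duplicate-averaged calcium response above the buffer-only control mean plus 5 SD of those controls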;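 also: integrated fluorescence ratio F max minus min over baseline F0; higher response in RGS4-induced cells means RGS4 inhibition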
RGS4 uninduced = non-induced cell nonspecific activity of RGS4 inhibitors. shares compounds with RGS4 inh. HEK293 M3R non-induced, carbachol calcium Fluo-4; submaximal (EC20) carbachol stimulus; buffer wells 0%, carbachol control wells 100%. activity (percent), % at 10 µM. hit rate 20% among 1,900. AID 493000; call rule not given here;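 also: RGS4 induction absent so cells express M3R without RGS4; higher means more calcium signal and flags a non-specific hit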
RGS4 inh ctr2 = second RGS4 inhibitor counter-screen in uninduced cells lacking carbachol | AID 493001 | HEK293 M3R/RGS4 non-induced, Fluo-4 calcium, no carbachol; normalised: buffer wells 0%, carbachol wells 100% | shares compounds with RGS4 inh | hit rate 22% among 1,900 | calcium response (agonist-mode artifact), % at 10 µM;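 active = duplicate-averaged calcium rise in uninduced cells above buffer wells' mean plus 5 SD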
MrgX1 ag reconf = reconfirmed activator of human MrgX1 receptor signaling. hit rate 78% among 600. shares compounds with MrgX1 agonist. activation, % at 10 µM. MrgX1-HEK293, Fluo-4 calcium fluorescence, FDSS. AID 602412;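 active = calcium signal rise, corrected for plate position, at least 3 library SD high, with starting brightness within 5 such deviations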
HEK293 Ca flux = MrgX1 antagonist counter-screen hit in parental HEK293 cells. shares compounds with MrgX1 antagonist. Fluo-4 calcium fluorescence, FDSS. fluorescence ratio F(max-min)/F0 at 10 µM. hit rate 2% among 4,000. AID 624111;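 active = duplicate-averaged calcium fluorescence ratio at least three times the standard deviation of buffer wells, a nonspecific response in parental cells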
HEK293 Ca counter = MrgX1 allosteric activator counter-screen hit in parental HEK293 cells; parental HEK293 calcium flux, Fluo-4 fluorescence ratio; hits give high values; shares compounds with MrgX1 antagonist; fluorescence ratio F(max-min)/F0 at 10 µM; hit rate 0.4% among 4,000; AID 624114;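 active = calcium fluorescence ratio, averaged over duplicates, at least 3 SD of the buffer-well ratio, meaning a nonspecific response in receptor-free cells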;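 also: untransfected parental HEK293 lacking MrgX1 used as counterscreen for MrgX1 allosteric activators; fluorescence change taken during the second addition on a kinetic imager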
HEK293 Ca cntr2 = counter-screen for MrgX1 activators: effect in parental HEK293 cells; shares compounds with MrgX1 antagonist; Fluo-4 calcium fluorescence (FDSS); hits give high values; fluorescence ratio F(max-min)/F0 at 10 µM; hit rate 8.7% among 4,000; AID 624115;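 active = calcium fluorescence ratio at least three times the spread of buffer wells, meaning a non-specific response in parental cells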
Numbers without * were called inactive; i = inactive; x = no result given. The list is not random: actives were taken first. Their share in the collection is about 3.5%.

SMILES	MrgX1 allo act	MrgX1 antagonist	MrgX1 agonist	RGS4 act	RGS4 inh	RGS4 inh valid	RGS4 uninduced	RGS4 inh ctr2	others
O=C(NN=C1CCCC1)c1ccc(Br)cc1	i	i	i	i	i	x	x	x
COc1ccc(S(=O)(=O)Nc2cccc(F)c2)cc1C	i	i	i	i	i	x	x	x
CCn1nc(C)cc1C(=O)N1CCCC(N(C)CCc2ccc(OC)c(OC)c2)C1 (configuration not stated)	i	i	i	i	i	x	x	x
CCOc1cc(/C=C2\C(=O)ON=C2c2ccccc2)cc(Br)c1O	i	i	83*	i	i	i	i	322%*	MrgX1 ag reconf=i;HEK293 Ca flux=i;HEK293 Ca counter=i;HEK293 Ca cntr2=i
O=C(CCN1CCc2ccccc2CC1)c1ccc2c(c1)OCCO2	i	i	38*	i	13*	20%*	i	26%*	MrgX1 ag reconf=136%*;HEK293 Ca flux=i;HEK293 Ca counter=i;HEK293 Ca cntr2=i
COCc1nnc(NC(=O)CCc2ccccc2)s1	i	i	i	i	i	x	i	i
Cc1cccc(N=Nc2c(N)n[nH]c2-c2ccc(Cl)cc2)c1	i	i	i	i	i	x	x	x
COc1ccc2c(c1)Cc1sc(NC(=O)c3ccco3)nc1-2	i	i	i	i	i	x	i	i
Cc1cc(C)c2nc(NNC(=O)c3ccc(S(=O)(=O)N4CC(C)CC(C)C4)cc3)sc2c1 (configuration not stated)	i	i	i	i	i	x	i	i
Cc1ccc2nc(NNC(=O)c3ccc(S(=O)(=O)N4CCc5ccccc5C4)cc3)sc2c1	i	i	i	i	i	x	i	i
N#Cc1nc(-c2ccco2)oc1NCCCn1ccnc1	i	i	i	i	i	x	x	x
COc1ccccc1C(=O)NNC(=S)NC(=O)c1cccs1	i	i	80*	i	i	x	x	x	MrgX1 ag reconf=476%*;HEK293 Ca flux=i;HEK293 Ca counter=i;HEK293 Ca cntr2=111*
CCCCN1C(N)=NC[C@@H]1CCCCN	i	i	i	i	i	x	x	x
CCN(CCO)c1nc(SC)nc2c1sc1nc(-c3ccco3)c3c(c12)CCC3	i	i	i	i	i	i	i	i
O=C1CC(c2ccccc2)CC(O)=C1C=NCc1ccc(Cl)cc1 (configuration not stated)	i	i	i	i	i	x	x	x
Cc1ccc(N(Cc2cc3ccc(C)cc3[nH]c2=O)C(=O)c2ccco2)cc1	i	i	i	i	i	i	i	i
CCc1ccc(Nc2nc(N)nc(CSc3nc4ccccc4s3)n2)cc1	i	i	i	i	i	i	i	i
N#CC1(Nc2ccccc2)C(=O)Nc2ccccc21 (configuration not stated)	i	i	37*	i	i	x	x	x	MrgX1 ag reconf=137%*;HEK293 Ca flux=i;HEK293 Ca counter=i;HEK293 Ca cntr2=i
CCOC(=O)[C@@H]1[C@H]2COc3ccccc3[C@@H]2N2C(=O)N(c3cccc(Cl)c3)C(=O)[C@]12C	i	i	i	i	i	i	i	i
Cc1ccc(-c2nnc(SCC(=O)N(C)C)nc2-c2ccc(C)cc2)cc1	i	i	i	i	i	x	x	x
COc1cccc(/C=N/NC(=O)CSc2ccccc2C)c1OC	i	i	i	i	i	i	i	i
O=C(Nc1ccccc1)C1=C(c2ccccc2)S(=O)(=O)CCS1(=O)=O	x	x	x	i	23*	47%*	i	i
COc1ccc(-c2csc(NC(C)c3nc4cc(Cl)c(N5CCCCC5)cc4n3CCCO)n2)cc1 (configuration not stated)	i	i	i	i	i	x	x	x
C[N+](C)(C)C/C=C1/COCO1	i	i	67*	-9.1*	7.3*	14%*	i	386%*	MrgX1 ag reconf=328%*;HEK293 Ca flux=i;HEK293 Ca counter=i;HEK293 Ca cntr2=67*
COc1cc(/C=C2\C(=O)ON=C2c2ccccc2)cc(Br)c1O	i	i	78*	i	4.7*	9.5%*	i	281%*	MrgX1 ag reconf=i;HEK293 Ca flux=i;HEK293 Ca counter=i;HEK293 Ca cntr2=i
SMILES	MrgX1 allo act	MrgX1 antagonist	MrgX1 agonist	RGS4 act	RGS4 inh	RGS4 inh valid	RGS4 uninduced	RGS4 inh ctr2	others
O=C1c2ccccc2S(=O)(=O)c2cc(C(=O)N(c3ccccn3)c3ccccn3)ccc21	i	i	41*	i	4.9*	14%*	34%*	135%*	MrgX1 ag reconf=653%*;HEK293 Ca flux=i;HEK293 Ca counter=i;HEK293 Ca cntr2=126*
COc1cc2[nH]c3c(N4CCC(C(N)=O)CC4)ncnc3c2cc1OC	i	i	i	i	5.7*	i	i	i
O=C(CSc1nnc(COc2ccc(Cl)cc2Cl)o1)Nc1ccccn1	i	i	i	i	i	x	x	x
COc1cc2c(cc1[N+](=O)[O-])n(C(C)C)c(=O)n2C(C)C	i	i	i	i	4.8*	i	39%*	i
CCN(c1ccc(OC)cc1)S(=O)(=O)c1ccc(-c2ccc(=O)[nH]n2)o1	i	i	i	i	i	x	x	x
CC(C)N1C(=O)CCC1C(=O)N1CCN(c2ccc(F)cc2)CC1 (configuration not stated)	i	i	i	i	i	x	x	x
O=C(NCc1ccc2c(c1)OCO2)c1ccc(Br)cc1	i	i	i	i	i	x	x	x
